This is a sample that favours compounds with a hit; in the whole collection about 3.4% have one here.
MLL AF4-AF9 inh = blocks AF4 peptide binding to human AF9; P42568; AlphaScreen, biotin-AF4 peptide binding to FLAG-AF9; inhibition, % at 10 µM; hit rate 0.47% among 350,000; AID 651704;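 active means every replicate reaching a set inhibition limit, whatever the replicate mean, cut at about 25% in these data; inconclusive means mean inhibition reaches that limit but some replicates miss it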
E-selectin induc = induces E-selectin expression in human endothelial cells. P16581. HUVEC E-selectin immunofluorescence imaging; normalized: neutral wells 0, TNF-alpha wells 100. activation, % at 7.58 µM. hit rate 0.37% among 260,000;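 active means mean E-selectin-positive cell signal at least 10% of the positive control, reached in at least 60% of replicates, without over 20% cell loss; inconclusive means no rule given, readout overlaps actives, possibly toxicity-flagged; inactive means the rest, including those meeting only one limit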
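material = human umbilical vein endothelial cells (HUVEC), E-selectin induction | quantity = 3,000 cells/well | medium = EGM-2 growth medium on 0.1% gelatin-coated wells | technique = immunofluorescence imaging | read-out basis = % PE-positive cells | control set = TNF-alpha positive control, DMSO neutral control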
ERAP1 inh = ERAP1 (human) enzyme inhibition; Q9NZ08; recombinant ERAP1, Leu-AMC fluorescence, 60 min; inhibition, % at 10.7 µM; hit rate 0.15% among 340,000; AID 652197;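 active means mean replicate inhibition of at least 30%, or all replicates individually reaching that 30% level; inactive means mean below 30% and not every replicate reaching it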
Ecoli rRNA inh = inhibitors of bacterial rRNA selective over humanized ribosomes. E. coli WT GFP vs humanized-ribosome RFP mutants, fluorescence, 24 h; stronger effect = lower value; DMSO median 0, no signal -100. GFP signal change (wild-type ribosome), % (no concentration beside the values). hit rate 1.6% among 350,000. AID 720706;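 active means significant combined selectivity score with lowered wild-type GFP, culture density cut under 30%, mutant RFP and density less affected; inactive means any of these conditions unmet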
SIRT5 block = inhibitors of human sirtuin-5 desuccinylase | Q9NXA8 | Purified SirT5, succinyl-peptide AMC, trypsin-coupled fluorescence | inhibition, % at 15 µM | hit rate 1.1% among 330,000 | AID 652115; in the data active means inhibition above about 15%; inconclusive means no clear call, values can overlap the other calls
Target sequence (Q9NXA8 whole entry, looked up): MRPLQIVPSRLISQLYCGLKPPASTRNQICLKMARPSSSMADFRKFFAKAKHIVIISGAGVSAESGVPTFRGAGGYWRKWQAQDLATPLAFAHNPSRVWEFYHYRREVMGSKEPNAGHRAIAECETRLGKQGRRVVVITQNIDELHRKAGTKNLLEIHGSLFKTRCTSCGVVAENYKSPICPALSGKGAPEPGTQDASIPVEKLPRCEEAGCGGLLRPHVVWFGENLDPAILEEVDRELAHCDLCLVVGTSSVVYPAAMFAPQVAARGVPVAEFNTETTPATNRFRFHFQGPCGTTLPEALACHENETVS
S100A4 inh HTS = blocks human S100A4 binding to myosin IIA peptide. P26447. S100A4/TAMRA-MyoIIA peptide fluorescence polarization. inhibition, % at 10.7 µM. hit rate 0.14% among 360,000;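 active means mean inhibition of at least 70% across replicates, with every replicate also reaching that level; inconclusive means mean inhibition reaches 70% but some replicates fall short; inactive means mean inhibition below 70%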
Target sequence (P26447 whole entry, looked up): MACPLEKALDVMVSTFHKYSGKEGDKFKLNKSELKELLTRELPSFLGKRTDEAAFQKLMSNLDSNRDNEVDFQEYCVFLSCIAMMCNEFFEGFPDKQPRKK
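assay system = human S100A4 monomer with TAMRA-labelled myosin IIA peptide | also added = labelled myosin peptide probe, 5 nM | incubation = 5 min between mix addition and reading | control set = DMSO and TFP controls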
AID977621 = wild-type E. coli growth inhibition versus H69 humanized strain – H69 mutant RFP, wild-type GFP, cherry-pick, dose response; shares compounds with Ecoli rRNA inh; fluorescence, 24 h; activity change, negative = inhibition at 50 µM; 1,900 tested, under 10 active; AID 977621;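 active means Wild-type ribosome reporter drop at least double the humanized mutant ribosome reporter drop, growth loss under a set limit; inconclusive means no clear call, values can overlap the other calls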;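 further: wild-type GFP and H69 mutant RFP strains grown together 50/50 in each well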
AID977628 = growth of wild-type and h24-humanized E. coli strains – h24 mutant RFP vs wild-type GFP, cherry-pick, dose response; shares compounds with Ecoli rRNA inh; E. coli WT GFP strain growth, fluorescence, 24 h; activity change, negative = inhibition at 50 µM; 1,900 tested, under 10 active; AID 977628;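 active means compound lowering the normal-ribosome reporter at least twice as much as the humanized-ribosome reporter, growth loss under a set limit; inconclusive means no clear call, values can overlap the other calls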;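 further: wild-type GFP and h24 humanized RFP strains co-cultured 1 to 1 per well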
Large screens that a line does not name were inactive (follow-up assays come after a bar, where shown); ! = repeats disagree.

Cc1ccnc(NS(=O)(=O)c2ccc(NC(=O)c3ccc4c(c3)OCCO4)cc2)n1	Ecoli rRNA inh -22.6 | AID977621 inactive | AID977628 inactive
O=C1c2cccc3cccc(c23)C(=O)N1CCCn1ccnc1	Ecoli rRNA inh -21.3 | AID977621 inactive | AID977628 inconclusive
Cc1ccc(CSCC(=O)Nc2ccccc2F)cc1	Ecoli rRNA inh -23 | AID977621 inactive | AID977628 inconclusive
COc1ccc(S(=O)(=O)N(C)C[C@H]2OCCCC[C@H](C)Oc3ccc(NS(=O)(=O)c4ccccc4)cc3C(=O)N([C@H](C)CO)C[C@H]2C)cc1	none (no result: E-selectin induc)
O=C(CSc1nc2ccccc2n1S(=O)(=O)c1cccc([N+](=O)[O-])c1)NCCc1ccccc1	Ecoli rRNA inh -33 | AID977621 inactive | AID977628 inactive
Cc1cccc(SCC(=O)Nc2ccccc2[N+](=O)[O-])c1	Ecoli rRNA inh -25.8 (no result: E-selectin induc) | AID977621 inactive | AID977628 inactive
CC(=O)N[C@H]1CC[C@@H](CC(=O)NCc2ccc(Cl)cc2)O[C@@H]1CO	none
C=CCn1c(C)cc(C(=O)COC(=O)CNC(=O)c2ccccc2)c1C	Ecoli rRNA inh -23.9 | AID977621 inactive
O=C(C[C@@H]1C=C[C@@H](NS(=O)(=O)c2ccccc2)[C@@H](CO)O1)NCc1ccncn1	none
N[C@@H]1CC[C@@H](CCn2cc(-c3ccccn3)nn2)O[C@H]1CO	none
CCC(C)(C)n1nnnc1C(c1cccnc1)N1CCCC(C)C1 (centres undefined)	none (no result: Ecoli rRNA inh)
C[C@@H]1CN([C@@H](C)CO)C(=O)Cc2cc(NC(=O)Cc3ccccc3)ccc2O[C@H]1CN(C)Cc1ccc(C(F)(F)F)cc1	none
[C-]#[N+][C@H](O[C@@H]1O[C@H](CO)[C@@H](O)[C@H](O)[C@H]1O)c1ccccc1	none (no result: E-selectin induc)
Cc1ccc(S(=O)(=O)N(C(=O)c2ccncc2)c2ccc(OC(=O)c3ccncc3)cc2)c(C)c1	Ecoli rRNA inh -18.3 | AID977621 inactive | AID977628 inactive
CN1CCSc2ccc(C(=O)Nc3cccc(F)c3)cc21	Ecoli rRNA inh -23 (no result: E-selectin induc) | AID977621 inactive | AID977628 inactive
CCCC(=O)N1CCC2(CC1)CN(Cc1ccc(Cl)cc1)[C@H](CO)c1[nH]c3cc(OC)ccc3c12	none
O=C(C[C@@H]1CC[C@H]2[C@@H](COC[C@@H](O)CN2Cc2cccc(Cl)c2)O1)N1CCOCC1	none
CCC(C(=O)NC1CCCC1)n1c(-c2ccncc2)nc2ccccc21 (centres undefined)	none
Cc1cc(=O)oc2c(O)c(O)ccc12	none
Clc1ccc(-c2cn(-c3ccccc3)c3[n+]2CCS3)cc1	Ecoli rRNA inh -18.0 (no result: E-selectin induc) | AID977621 inactive | AID977628 inconclusive
O=C(OCC(=O)N1CCOCC1)c1cccc(S(=O)(=O)N2CCCc3ccccc32)c1	Ecoli rRNA inh -18 (no result: MLL AF4-AF9 inh, E-selectin induc) | AID977621 inactive | AID977628 inconclusive
CN1CCN(CC(=O)c2cc(C(C)(C)C)c(O)c(C(C)(C)C)c2)CC1	Ecoli rRNA inh -30.6 (no result: E-selectin induc) | AID977621 inactive | AID977628 inactive
Nc1nc(-c2cc(-c3ccccc3)no2)cs1	Ecoli rRNA inh -19.0 | AID977621 inactive | AID977628 inconclusive
O=C(O)C(Cc1ccc(O)c([N+](=O)[O-])c1)N1C(=O)c2ccccc2C1=O (centres undefined)	none
Cc1nc2ncnn2c(N2CCC(C(=O)NC3CCCC3)CC2)c1Cc1ccccc1	Ecoli rRNA inh -19.0 (no result: E-selectin induc) | AID977621 inactive | AID977628 inactive
C[C@@H]1CN(C)C(=O)Cc2ccccc2O[C@H]1CN(C)C	none (no result: MLL AF4-AF9 inh, E-selectin induc, ERAP1 inh, SIRT5 block, S100A4 inh HTS)
CN(c1ccccc1)S(=O)(=O)c1ccc(C(=O)NCc2ccc(F)cc2)cc1	none
CN(Cc1ccccc1NS(=O)(=O)c1ccc(Cl)cc1)C1CCCCC1	Ecoli rRNA inh -29 | AID977621 inactive | AID977628 inconclusive
CCCCN(C)CCNC(=O)c1cc2cc3ccc(OC)cc3nc2o1	none
COc1cccc(NC(=O)COC(=O)Cc2ccc(Br)cc2)c1	Ecoli rRNA inh -15 | AID977621 inconclusive | AID977628 inactive
C[C@@H]1CN([C@H](C)CO)C(=O)c2cccc(NS(=O)(=O)c3ccc(F)cc3)c2O[C@@H]1CN(C)Cc1ccc(C(=O)O)cc1	none
O=C1OC[C@@H]2CCCN2C(=O)[C@@H](CC(=O)N(CCO)Cc2ccccc2)C/C=C\C[C@H]1Cc1ccc(F)cc1	Ecoli rRNA inh -21.1 | AID977621 inactive | AID977628 inactive
O=C(N/N=C/C(Cl)=C/c1ccccc1)c1ccncc1	none (no result: E-selectin induc)
Cc1onc(-c2ccccc2)c1C(=O)Nc1ccc(OC(C)C)cc1	none (no result: E-selectin induc, ERAP1 inh, SIRT5 block)
O=C(Nc1ccc(C(=O)N2CCOCC2)cc1)C1CCCC1	Ecoli rRNA inh -4.4 | AID977621 inactive | AID977628 inactive
COCCNC(=S)N1CCN(c2nc(-c3ccc(F)cc3)cs2)CC1	none
C[C@H](CO)N1C[C@H](C)[C@H](CN(C)Cc2ccc(Cl)c(Cl)c2)Oc2c(NC(=O)NC3CCCCC3)cccc2C1=O	none (no result: E-selectin induc)
COc1cccc(NC(=O)COC(=O)Cc2ccc(Cl)cc2)c1	Ecoli rRNA inh -36 | AID977621 inactive
CN(C)c1ccc(-c2nnn(CC(=O)Nc3ccccc3N3CCOCC3)n2)cc1	Ecoli rRNA inh -16 (no result: E-selectin induc) | AID977621 inactive | AID977628 inactive
COc1ccc2c3c(n(C)c2c1)[C@@H](CO)N(CC1CC1)CC31CCN(C(=O)Nc2c(C)noc2C)CC1	none
C[C@H]1CCCCO[C@H](CN(C)Cc2ccc(Cl)c(Cl)c2)[C@@H](C)CN([C@@H](C)CO)C(=O)c2cc(NS(C)(=O)=O)ccc2O1	none
C[C@H](CO)N1C[C@H](C)[C@@H](CN(C)S(=O)(=O)c2cccs2)Oc2ccc(NC(=O)CCCCCC(=O)Nc3ccccc3N)cc2C1=O	none (no result: E-selectin induc)
Cn1cnc(CCNC(=O)C[C@H]2CC[C@@H]3[C@H](COC[C@@H](O)CN3C(=O)Nc3ccc(F)cc3)O2)c1	none
COc1ccc(OC)c(NC(=O)CN(C)CC(=O)Nc2ccccc2Br)c1	Ecoli rRNA inh -25 | AID977621 inactive | AID977628 inconclusive
